Experiment [1] addresses T1, Proteasome Macropain subunit MB1 (Homo sapiens, UniProt P28074).
T1 sequence (P28074 whole entry): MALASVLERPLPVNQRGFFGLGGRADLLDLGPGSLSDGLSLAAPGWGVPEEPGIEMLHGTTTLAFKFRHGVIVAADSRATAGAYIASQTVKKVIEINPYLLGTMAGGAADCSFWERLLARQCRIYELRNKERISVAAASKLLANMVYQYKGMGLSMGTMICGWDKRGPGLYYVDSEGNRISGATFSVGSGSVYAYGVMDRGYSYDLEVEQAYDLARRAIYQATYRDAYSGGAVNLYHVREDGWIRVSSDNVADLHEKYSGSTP
In words: Inhibition of chymotrypsin-like activity of human 20S proteasome beta 5 subunit assessed as Suc-Leu-Leu-Val-Tyr-AMC substrate hydrolysis after 10 mins by fluorometric analysis. The method in brief: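 Human 20S proteasome at 0.004 mg mL-1 final, incubated at 30 °C with varied inhibitor concentrations. Buffer: 50 mM Tris pH 7.5, 10 mM NaCl, 25 mM KCl, 1 mM MgCl2, 0.03% SDS, 5% DMSO. Ki from progress-curve slopes fitted to a 4-parameter IC50 equation, Ki = IC50/(1+[S]/Km), Km measured separately. Mean of three.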

In experiment [2] the target is T2, Proteasome Macropain subunit MB1 (Homo sapiens) (UniProt P28074).
T2 sequence (whole entry): T1 sequence (P28074 whole entry)
Nature of the experiment: Inhibition of chymotrypsin-like activity of human 20S proteasome beta 5 subunit assessed as Suc-Leu-Leu-Val-Tyr-AMC substrate hydrolysis at 20 uM after 10 mins by fluorometric analysis. An outline of the steps: (§1)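 Single-concentration preliminary screen of human 20S proteasome activity. An equivalent amount of DMSO served as negative control. AMC release read by fluorescence at 30 °C (ex 380/em 460 nm). Percent inhibition was recorded, and at least 40% inhibition triggered full Ki assays.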

The target in experiment [3] is Chymotrypsinogen A (Bos taurus, UniProt P00766). Nature of the experiment: (§2) Inhibition of bovine pancreatic alpha-chymotrypsin activity assessed as Suc-Leu-Leu-Val-Tyr-AMC substrate hydrolysis after 10 mins. An outline of the steps: (§3)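 Bovine pancreatic α-chymotrypsin in 50 mM Tris pH 8.0 with 100 mM NaCl, 5 mM EDTA and 7.5% DMSO. Suc-Leu-Leu-Val-Tyr-AMC at 75 (final) as substrate. AMC release was followed over 10 min.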

Experiment [4] deals with Cathepsin B (Homo sapiens) (UniProt P07858). In words: Inhibition of cathepsin B (unknown origin) assessed as Cbz-Phe-Arg-AMC substrate hydrolysis.
Experiment [5] has as its system NCI60. In words: Cytotoxicity against human NCI60 cells at 10^-5 M. The experiment is classed as functional, cell-based.
For experiment [6], the target named is Chymotrypsinogen A (Bos taurus) (UniProt P00766). The description is as §2. An outline of the steps: as §3
The target of experiment [7] is T3, Proteasome component C5 (Homo sapiens) (UniProt P20618).
T3 sequence (whole entry): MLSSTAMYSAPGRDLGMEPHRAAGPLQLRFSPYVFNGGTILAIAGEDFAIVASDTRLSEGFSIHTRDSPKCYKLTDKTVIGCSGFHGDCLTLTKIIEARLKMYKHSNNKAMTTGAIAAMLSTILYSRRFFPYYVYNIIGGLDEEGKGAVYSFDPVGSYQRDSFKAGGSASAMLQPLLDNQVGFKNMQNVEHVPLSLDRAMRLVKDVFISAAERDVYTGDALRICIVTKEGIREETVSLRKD
Nature of the experiment: Inhibition of caspase-like activity of human 20S proteasome beta 1 subunit assessed as Cbz-Leu-Leu-Glu-AMC substrate hydrolysis at 20 uM after 10 mins by fluorometric analysis. An outline of the steps:
as §1

SMILES strings stand for the structures. Activity calls are given as the source filed them. No cut-off for these calls is given here. Where only a bound is given, the exact number is not on record here.

For `O=C(Cn1ccc(Nc2ccccc2)cc1=O)Nc1ccccc1C(=O)c1ccccc1`, the results for the Ki in experiment [1] and in experiment [3] were 8.03 µM and 6.65 µM, respectively. Further, in experiment [2], the inhibition is 67%. In experiment [4], the inhibition entry is “inactive”. Moreover, the outcome in experiment [5] was inactive.
With `O=C(Cn1ccccc1=O)NC12CC3CC(CC(C3)C1)C2`, in experiment [1], the Ki came out at 7.55 µM. The inhibition in experiment [2] was 86%; in experiment [7] it was more than 50%. The inhibition entry in experiment [6] and in experiment [4] was “inactive” throughout. Further, the result in experiment [5] was inactive.
Regarding `O=C(Cn1ccc(Nc2ccccc2)cc1=O)NCc1ccccc1`, the inhibition in experiment [2] came to 16%. In addition, the inhibition entry in experiment [6] and in experiment [4] was “inactive” throughout. Besides, the result in experiment [5] was inactive.
As to `CC(C)CCNC(=O)Cn1ccc2ncccc2c1=O`, the inhibition in experiment [2] is 10%. The inhibition result in experiment [6] and in experiment [4] was “inactive” in each case. Moreover, the outcome in experiment [5] was inactive.
With `CC(C)C[C@H](NC(=O)[C@H](C)n1ccc2ncccc2c1=O)B(O)O`, the inhibition in experiment [2] was 100%.
Turning to `O=C(Cn1ccc(Nc2ccccc2)cc1=O)Nc1ccccc1`, in experiment [2], the inhibition came to 9%. The inhibition entry in experiment [6] and in experiment [4] was “inactive” each time. Also, in experiment [5], the outcome was inactive.
As to `CC(C)CCNC(=O)Cn1ccc(N2CCCCC2)cc1=O`, in experiment [2], the inhibition was 27%. Also, the inhibition result in experiment [6] and in experiment [4] was “inactive” in each case. Also, in experiment [5], the result was inactive.
As for `CC(C)CCNC(=O)Cn1ccc(N2CCOCC2)cc1=O`, the Ki in experiment [1] turned out to be 7.67 µM. Moreover, the inhibition in experiment [2] turned out to be 42%. Further, the inhibition result in experiment [6] and in experiment [4] was “inactive” throughout. In addition, the outcome in experiment [5] was inactive.
As to `CC(C)C[C@H](NC(=O)Cn1ccc2c(c1=O)CCCN2C)B(O)O`, the inhibition in experiment [2] was 84%.
With `O=C(Cn1ccccc1=O)Nc1ccccc1`, the inhibition in experiment [2] came out at 23%. Besides, the inhibition result in experiment [6] and in experiment [4] was “inactive” each time. Moreover, the outcome in experiment [5] was inactive.
Consider `CC(C)CCNC(=O)Cn1ccc2c(c1=O)CCCN2C`, for which the inhibition in experiment [2] turned out to be 7%. In addition, the inhibition entry in experiment [6] and in experiment [4] was “inactive” in each case. Also, the result in experiment [5] was inactive.
Turning to `CC(C)C[C@H](NC(=O)Cn1ccc2ncccc2c1=O)B(O)O`, in experiment [2], the inhibition was 100%.
As to `CC(C)CCNC(=O)Cn1ccc2c(c1=O)CCCN2`, the Ki in experiment [1] is 10.1 µM. In addition, the inhibition in experiment [2] was determined as 45%. Also, the inhibition result in experiment [6] and in experiment [4] was “inactive” throughout. For the same compound, the result in experiment [5] was inactive.
As to `CC(C)C[C@H](NC(=O)Cn1ccc(Nc2ccccc2)cc1=O)B(O)O`, the inhibition in experiment [2] turned out to be 97%.
On to `COc1ccc(NC(=O)Cn2ccccc2=O)cc1`, for which the inhibition in experiment [2] stood at 32%. Also, the inhibition entry in experiment [6] and in experiment [4] was “inactive” each time. In addition, in experiment [5], the result was inactive.
Turning to `O=C(Cn1ccc(Nc2ccccc2)cc1=O)NC12CC3CC(CC(C3)C1)C2`, the inhibition in experiment [2] came to 13%. Besides, the inhibition result in experiment [6] and in experiment [4] was “inactive” each time. Moreover, the outcome in experiment [5] was inactive.
For the compound `CC(C)C[C@H](NC(=O)Cn1cc(Br)c2ncccc2c1=O)B(O)O`, the inhibition in experiment [2] stood at 100%.
As to `CC(C)CCNC(=O)[C@H](C)n1ccc2ncccc2c1=O`, in experiment [2], the inhibition was 35%. Moreover, the inhibition result in experiment [6] and in experiment [4] was “inactive” in each case. For the same compound, in experiment [5], the outcome was inactive.
On to `CC(C)C[C@H](NC(=O)[C@H](Cc1ccccc1)NC(=O)c1cnccn1)B(O)O`, for which the inhibition in experiment [2] was 100%. The inhibition result in experiment [6] and in experiment [4] was “inactive” each time. For the same compound, the outcome in experiment [5] was inactive.
For the compound `CC(C)CCNC(=O)Cn1cc(Br)c2ncccc2c1=O`, the Ki in experiment [1] is 0.56 µM. Besides, in experiment [2], the inhibition is 56%. Besides, the inhibition result in experiment [6] and in experiment [4] was “inactive” each time. Also, the result in experiment [5] was inactive.
`CCN(CC)c1ccn(CC(=O)N[C@@H](CC(C)C)B(O)O)c(=O)c1`: the inhibition in experiment [2] is 100%.
Consider `CCN(CC)c1ccn(CC(=O)NCCC(C)C)c(=O)c1`, for which the inhibition in experiment [2] was 28%. For the same compound, the inhibition result in experiment [6] and in experiment [4] was “inactive” in each case. For the same compound, in experiment [5], the outcome was inactive.
Take `CC(C)CCNC(=O)Cn1ccc(Nc2ccccc2)cc1=O`: in experiment [1], the Ki came out at 0.33 µM. Moreover, the inhibition in experiment [2] stood at 87%. Further, the inhibition entry in experiment [6] and in experiment [4] was “inactive” each time. For the same compound, the result in experiment [5] was inactive.
As for `COc1ccc(NC(=O)Cn2ccc(Nc3ccccc3)cc2=O)cc1`, the Ki in experiment [1] was 1.48 µM. Also, the inhibition was 72% in experiment [2] and more than 50% in experiment [7]. Moreover, the inhibition result in experiment [6] and in experiment [4] was “inactive” each time. For the same compound, the result in experiment [5] was inactive.
For `O=C(Cn1ccccc1=O)Nc1ccccc1C(=O)c1ccccc1`, in experiment [2], the inhibition is 21%. Also, the inhibition entry in experiment [6] and in experiment [4] was “inactive” in each case. Besides, in experiment [5], the outcome was inactive.
Consider `O=C(Cn1ccccc1=O)NCc1ccccc1`, for which the inhibition in experiment [2] stood at 15%. Moreover, the inhibition result in experiment [6] and in experiment [4] was “inactive” each time. For the same compound, the outcome in experiment [5] was inactive.

These data come from ChEMBL document CHEMBL3232790, “Identification of a new series of amides as non-covalent proteasome inhibitors” (Eur J Med Chem, 2014).
